Measured values reported in ChEMBL document CHEMBL2176984, “Target Selectivity of FimH Antagonists” (J Med Chem, 2012).
Calls of active or inactive are those of the source. The calls are words filed in the database; no cut-off is given here.

How the values were obtained:
[1] = molecular target: T1, C-type lectin domain family 4 member C (Homo sapiens) (UniProt Q8WTT0); assay: Displacement of biotinylated-TM PAA from human DLEC at 50 mM after 3 hrs by colorimetry
T1 sequence (whole entry): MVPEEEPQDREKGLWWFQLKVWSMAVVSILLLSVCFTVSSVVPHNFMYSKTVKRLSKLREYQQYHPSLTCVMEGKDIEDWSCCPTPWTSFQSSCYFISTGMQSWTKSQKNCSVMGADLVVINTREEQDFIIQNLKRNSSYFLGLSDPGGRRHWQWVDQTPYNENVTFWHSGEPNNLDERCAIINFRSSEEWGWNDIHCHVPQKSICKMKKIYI
Outline: (§1)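 α-D-mannose served as the positive control at 50 mM final, mixed with streptavidin-HRP-TM-PAA and applied to lectin-coated wells. Wells were coated overnight at 4 °C in HEPES/NaCl/10 mM CaCl2 at pH 7.4 and blocked with BSA. Incubation was 3 h at 25 °C, followed by four washes and ABTS development for 4 min, stopped with oxalic acid, OD 415 nm. Binding is expressed as % of the antagonist-free signal after subtracting the polymer-free background.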

[2] = molecular target: T2, C-type lectin domain family 6 member A (Homo sapiens) (UniProt Q6EIG7); assay: Displacement of biotinylated-TM PAA from human Dectin-2 at 50 mM after 3 hrs by colorimetry; outline: as §1
T2 sequence (whole entry): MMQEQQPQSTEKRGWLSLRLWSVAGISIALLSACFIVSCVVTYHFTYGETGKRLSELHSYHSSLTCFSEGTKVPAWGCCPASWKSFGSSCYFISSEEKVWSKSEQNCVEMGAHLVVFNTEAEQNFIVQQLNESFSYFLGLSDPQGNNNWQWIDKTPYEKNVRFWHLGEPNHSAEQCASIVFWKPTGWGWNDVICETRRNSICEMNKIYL

[3] = molecular target: T3, C-type lectin domain family 4 member K (Homo sapiens, UniProt Q9UJ71); assay: Displacement of biotinylated-TM PAA from human langerin at 50 mM after 3 hrs by colorimetry; outline: as §1
T3 sequence (Q9UJ71 whole entry, the tested form may be a part): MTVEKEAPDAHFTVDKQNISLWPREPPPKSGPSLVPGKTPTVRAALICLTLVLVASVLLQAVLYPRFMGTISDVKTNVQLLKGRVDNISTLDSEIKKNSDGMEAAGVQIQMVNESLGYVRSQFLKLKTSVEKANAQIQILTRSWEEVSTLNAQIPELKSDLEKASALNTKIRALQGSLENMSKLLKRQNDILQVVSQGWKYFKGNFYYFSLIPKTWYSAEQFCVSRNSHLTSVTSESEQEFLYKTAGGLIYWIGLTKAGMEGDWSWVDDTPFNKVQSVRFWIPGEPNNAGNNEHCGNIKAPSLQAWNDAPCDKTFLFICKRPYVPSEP

[4] = molecular target: T4, Pulmonary surfactant-associated protein D (Homo sapiens) (UniProt P35247); assay: Displacement of biotinylated-TM PAA from human SP-D at 50 mM after 3 hrs by colorimetry; outline: as §1
T4 sequence (whole entry): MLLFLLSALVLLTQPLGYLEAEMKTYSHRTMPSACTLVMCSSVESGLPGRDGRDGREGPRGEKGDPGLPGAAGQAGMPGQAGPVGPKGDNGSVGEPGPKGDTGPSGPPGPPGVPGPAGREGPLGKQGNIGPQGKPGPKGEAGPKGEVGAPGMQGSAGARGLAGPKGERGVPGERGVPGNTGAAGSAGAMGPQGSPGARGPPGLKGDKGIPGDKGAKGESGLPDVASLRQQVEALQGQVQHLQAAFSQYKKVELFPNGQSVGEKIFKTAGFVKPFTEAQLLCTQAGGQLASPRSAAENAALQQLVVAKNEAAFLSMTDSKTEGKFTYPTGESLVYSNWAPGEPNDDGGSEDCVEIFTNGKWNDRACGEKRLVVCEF

[5] = molecular target: T5, Macrophage mannose receptor 1 (Homo sapiens) (UniProt P22897); assay: Displacement of biotinylated-TM PAA from human MMR at 50 mM after 3 hrs by colorimetry; outline: as §1
T5 sequence (whole entry): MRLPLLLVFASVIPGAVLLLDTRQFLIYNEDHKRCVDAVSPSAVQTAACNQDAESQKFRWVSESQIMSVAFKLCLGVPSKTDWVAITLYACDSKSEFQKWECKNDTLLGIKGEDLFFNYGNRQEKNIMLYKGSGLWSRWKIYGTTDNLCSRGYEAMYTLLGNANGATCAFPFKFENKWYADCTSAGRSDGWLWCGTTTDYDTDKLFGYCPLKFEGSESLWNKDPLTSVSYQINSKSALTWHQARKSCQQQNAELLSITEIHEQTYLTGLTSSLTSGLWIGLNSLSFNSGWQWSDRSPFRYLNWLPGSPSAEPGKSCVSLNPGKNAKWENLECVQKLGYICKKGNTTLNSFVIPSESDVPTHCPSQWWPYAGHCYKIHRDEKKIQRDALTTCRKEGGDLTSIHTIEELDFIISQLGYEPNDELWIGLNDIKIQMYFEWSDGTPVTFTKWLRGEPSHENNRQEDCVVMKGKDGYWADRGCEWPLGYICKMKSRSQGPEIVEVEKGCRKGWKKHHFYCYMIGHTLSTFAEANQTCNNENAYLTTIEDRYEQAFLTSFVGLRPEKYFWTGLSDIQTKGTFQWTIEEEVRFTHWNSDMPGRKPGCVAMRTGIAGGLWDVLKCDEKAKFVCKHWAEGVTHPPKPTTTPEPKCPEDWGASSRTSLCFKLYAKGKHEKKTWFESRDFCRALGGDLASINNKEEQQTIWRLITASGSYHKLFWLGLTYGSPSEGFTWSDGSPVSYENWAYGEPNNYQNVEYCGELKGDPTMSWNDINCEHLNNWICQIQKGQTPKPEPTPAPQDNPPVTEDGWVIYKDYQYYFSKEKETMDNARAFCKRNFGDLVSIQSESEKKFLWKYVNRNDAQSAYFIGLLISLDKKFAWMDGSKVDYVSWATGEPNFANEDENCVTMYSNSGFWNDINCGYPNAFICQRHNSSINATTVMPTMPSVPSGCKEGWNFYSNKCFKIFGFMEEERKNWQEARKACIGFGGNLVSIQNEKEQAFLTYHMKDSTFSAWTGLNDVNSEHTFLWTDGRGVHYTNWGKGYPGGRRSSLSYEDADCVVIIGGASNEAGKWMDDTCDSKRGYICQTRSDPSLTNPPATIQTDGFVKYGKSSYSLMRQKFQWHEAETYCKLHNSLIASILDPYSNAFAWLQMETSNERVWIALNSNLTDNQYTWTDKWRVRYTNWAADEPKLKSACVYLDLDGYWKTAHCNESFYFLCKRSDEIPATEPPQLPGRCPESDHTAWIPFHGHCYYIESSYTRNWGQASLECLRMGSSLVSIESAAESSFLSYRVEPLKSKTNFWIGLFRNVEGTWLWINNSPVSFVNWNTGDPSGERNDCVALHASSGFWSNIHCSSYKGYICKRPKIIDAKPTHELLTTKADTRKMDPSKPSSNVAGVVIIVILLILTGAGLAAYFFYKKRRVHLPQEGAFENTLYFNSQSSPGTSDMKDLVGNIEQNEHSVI

[6] = molecular target: T6, C-type lectin domain family 4 member M (Homo sapiens) (UniProt Q9H2X3); assay: Displacement of biotinylated-TM PAA from human DC-SIGNR at 50 mM after 3 hrs by colorimetry; outline: as §1
T6 sequence (whole entry): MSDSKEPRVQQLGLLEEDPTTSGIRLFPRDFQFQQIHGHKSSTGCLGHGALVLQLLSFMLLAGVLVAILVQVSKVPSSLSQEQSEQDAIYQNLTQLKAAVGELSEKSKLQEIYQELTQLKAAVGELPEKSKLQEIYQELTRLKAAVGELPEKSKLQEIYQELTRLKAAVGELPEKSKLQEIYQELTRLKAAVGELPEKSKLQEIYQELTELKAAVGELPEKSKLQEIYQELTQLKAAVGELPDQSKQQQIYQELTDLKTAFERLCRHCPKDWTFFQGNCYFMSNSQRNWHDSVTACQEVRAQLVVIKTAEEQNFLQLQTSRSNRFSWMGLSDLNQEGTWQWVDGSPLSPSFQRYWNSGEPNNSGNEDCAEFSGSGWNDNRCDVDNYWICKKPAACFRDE

[7] = molecular target: T7, CD209 antigen (Homo sapiens) (UniProt Q9NNX6); assay: Displacement of biotinylated-TM PAA from human DC-SIGN at 50 mM after 3 hrs by colorimetry; outline: as §1
T7 sequence (whole entry): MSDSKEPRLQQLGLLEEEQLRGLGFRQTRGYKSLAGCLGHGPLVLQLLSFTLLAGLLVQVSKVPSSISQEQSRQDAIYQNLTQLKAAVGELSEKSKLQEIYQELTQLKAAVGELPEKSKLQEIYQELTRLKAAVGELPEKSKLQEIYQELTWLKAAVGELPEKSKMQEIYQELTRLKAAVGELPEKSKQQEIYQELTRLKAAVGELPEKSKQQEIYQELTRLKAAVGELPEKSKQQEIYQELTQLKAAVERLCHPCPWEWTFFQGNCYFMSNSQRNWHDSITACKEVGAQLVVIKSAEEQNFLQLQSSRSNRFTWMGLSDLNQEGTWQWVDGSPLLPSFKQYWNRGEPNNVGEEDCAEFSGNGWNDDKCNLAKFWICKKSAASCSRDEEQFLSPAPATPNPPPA

[8] = molecular target: Mannose-binding protein C (Homo sapiens) (UniProt P11226); assay: Displacement of biotinylated-TM PAA from human MBP at 50 mM after 3 hrs by colorimetry; outline: as §1
Chain of Mannose-binding protein C (Homo sapiens) (P11226 whole entry): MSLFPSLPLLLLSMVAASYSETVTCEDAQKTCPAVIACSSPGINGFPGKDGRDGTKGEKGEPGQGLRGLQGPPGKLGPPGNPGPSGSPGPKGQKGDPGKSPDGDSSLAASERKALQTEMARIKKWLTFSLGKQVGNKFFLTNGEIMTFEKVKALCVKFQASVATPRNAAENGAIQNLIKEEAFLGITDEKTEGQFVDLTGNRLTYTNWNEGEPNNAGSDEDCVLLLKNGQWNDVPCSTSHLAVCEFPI

Escherichia coli [9] = assay: Displacement of biotinylated-TM PAA from Escherichia coli FimH expressed in Escherichia coli HM125 at 50 mM after 3 hrs by colorimetry; outline: as §1
[10] = molecular target: T8, Macrophage mannose receptor 1 (Homo sapiens, UniProt P22897); assay: Displacement of biotinylated-TM PAA from human MMR after 3 hrs by colorimetry
T8 sequence (P22897 whole entry): T5 sequence (whole entry)

[11] = molecular target: T1, C-type lectin domain family 4 member C (Homo sapiens); assay: Displacement of biotinylated-TM PAA from human DLEC at 1 mM after 3 hrs by colorimetry
Outline: (§2)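 Proteins were coated overnight at 4 °C in 20 mM HEPES pH 7.4, 150 mM NaCl and 10 mM CaCl2, then blocked with 3% BSA for 2 h at 4 °C. FimH was a CRD-thrombin-6His construct expressed in E. coli HM125; DC-SIGN and DC-SIGNR were CRD-Fc chimeras made in stably transfected CHO-K1. Compound at 1 mM final was co-added with streptavidin-HRP-coupled TM-PAA, incubated 3 h at 25 °C and 350 rpm, then read by ABTS OD 415 nm. No-antagonist signal was set to 100% and no-polymer background to 0%.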

[12] = molecular target: T2, C-type lectin domain family 6 member A (Homo sapiens); assay: Displacement of biotinylated-TM PAA from human Dectin-2 at 1 mM after 3 hrs by colorimetry; outline: as §2
[13] = molecular target: T3, C-type lectin domain family 4 member K; assay: Displacement of biotinylated-TM PAA from human langerin at 1 mM after 3 hrs by colorimetry; outline: as §2
[14] = molecular target: T4, Pulmonary surfactant-associated protein D (Homo sapiens); assay: Displacement of biotinylated-TM PAA from human SP-D at 1 mM after 3 hrs by colorimetry; outline: as §2
[15] = molecular target: T5, Macrophage mannose receptor 1 (Homo sapiens); assay: Displacement of biotinylated-TM PAA from human MMR at 1 mM after 3 hrs by colorimetry; outline: as §2
[16] = molecular target: T6, C-type lectin domain family 4 member M (Homo sapiens); assay: Displacement of biotinylated-TM PAA from human DC-SIGNR at 1 mM after 3 hrs by colorimetry; outline: as §2
[17] = molecular target: T7, CD209 antigen (Homo sapiens); assay: Displacement of biotinylated-TM PAA from human DC-SIGN at 1 mM after 3 hrs by colorimetry; outline: as §2
[18] = molecular target: Mannose-binding protein C (Homo sapiens) (UniProt P11226); assay: Displacement of biotinylated-TM PAA from human MBP at 1 mM after 3 hrs by colorimetry; outline: as §2
[19] = Displacement of biotinylated-TM PAA from Escherichia coli FimH expressed in Escherichia coli HM125 after 3 hrs by colorimetry
Escherichia coli [20] = assay: Displacement of biotinylated-TM PAA from Escherichia coli FimH expressed in Escherichia coli HM125 at 1 mM after 3 hrs by colorimetry; outline: as §2
[21] = Cmax in mouse; assay type: ADME, organism-based; settings: in vivo
[22] = molecular target: T9, C-type lectin domain family 4 member C (Homo sapiens, UniProt Q8WTT0); assay: Displacement of biotinylated-TM PAA from human DLEC after 3 hrs by colorimetry
T9 sequence (Q8WTT0 whole entry): T1 sequence (whole entry)

SMILES | inhibition [11] | inhibition [12] | inhibition [13] | inhibition [14] | inhibition [15] | inhibition [16] | inhibition [17] | inhibition [18] | IC50 [19] [µM] | inhibition (Escherichia coli [20]) | also measured
OC[C@H]1OC(O)[C@@H](O)[C@@H](O)[C@@H]1O (some centres not stated) |  |  |  |  |  |  |  |  |  |  | inhibition [1]: > 90%; inhibition [2]: > 90%; inhibition [3]: > 90%; inhibition [4]: > 90%; inhibition [5]: > 90%; inhibition [6]: > 90%; inhibition [7]: > 90%; inhibition [8]: > 90%; inhibition (Escherichia coli [9]): > 90%
O=C(O)c1ccc2c(ccn2-c2ccc(O[C@H]3O[C@H](CO)[C@@H](O)[C@H](O)[C@@H]3O)c(Cl)c2)c1 | inactive | inactive | inactive | inactive | 58% | inactive | inactive | inactive | 0.02 | Active | IC50 [10]: 1000 µM
O=C(O)c1ccc(-c2ccc(O[C@H]3O[C@H](CO)[C@@H](O)[C@H](O)[C@@H]3O)cc2)cc1 | 50% | inactive | inactive | inactive | inactive | inactive | inactive | inactive | 0.017 | Active | Cmax [21]: 80 µM; IC50 [22]: 1000 µM
